Screens from PubChem.
A selection: hits, their analogues and other compounds. The true share with any hit is near 4.9%.
APP 5'UTR act – activates APP 5'UTR luciferase reporter. SH-SY5Y APP 5'UTR luciferase reporter, luminescence; zero percent = DMSO vehicle wells. activation, % at 2 µM. 190,000 tested, 1% active. AID 1276;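 active = activation above a set limit, based on mean plus 3 SD of controls, cut at about 140% in these data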
STAT1 blocker – inhibitors of IFN-gamma induced STAT1 signaling; NIH 3T3 STAT1-luciferase reporter, luminescence; inhibition, % at 5.5 µM; 200,000 tested, 0.35% active; AID 920;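 active = inhibition above a set limit, the mean inhibition across all tested compounds plus 3 SD, cut at about 34% in these data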;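 note: 0% = IFN-gamma with DMSO and 100% = IFN-gamma with 300 µM nifuroxazide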
NF-kB neuron act – raises NF-kB expression in human neuronal cells; NF-kB reporter expression; active compounds read high; fold change at 12.5 µM; 190,000 tested, 1.6% active; AID 1239; in the data active = fold change above about 3.3
STAT3 act – STAT3 signaling activation; U3A cells, IL-6 STAT3-luciferase reporter, luminescence; 100% = signal with IL-6 EC80 alone; activation (% of control), % at 5.6 µM; 190,000 tested, 0.91% active; AID 871;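 active = activation above the screen-wide mean of compound activation plus 3 SD, cut at about 130% in these data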;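 note: 0% = background luminescence of wells with medium and substrate only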
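System – human U3A cells carrying STAT3-luciferase construct · Probe or stimulus – Interleukin-6, 33 ng/mL · Schedule – compound 1 h, then IL-6 6 h at 37 °C · Signal – luminescence from STAT3-driven luciferase reporter · Evaluation – percent of IL-6-only median luminescence · Benchmarks – IL-6-only high control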
STAT3 inh – reduces IL-6 driven STAT3 reporter signal | U3A cells, IL-6 STAT3-luciferase reporter, luminescence; host cell line lacks STAT1 | inhibition, % at 5.5 µM | 190,000 tested, 0.89% active;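 active = inhibition above the mean inhibition across all screened compounds plus 3 SD, cut at about 44% in these data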;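 note: 0% = DMSO only wells and 100% = 100 µM nifuroxazide control wells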
STAT1 activator – STAT1 signaling activation. NIH 3T3 STAT1-luciferase reporter, IFN-gamma, luminescence; 100% = IFN-gamma alone, no compound. 200,000 tested, 2.6% active. activation (% of control), % at 5.5 µM;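 active = activation above the screen-wide mean activation plus 3 SD, cut at about 130% in these data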;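 note: raw ratio to IFN-gamma control signal so 100% means no change and 0% no light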
An asterisk follows results filed as active.

How did C/C(=N\Nc1ncc(Cl)cc1Cl)c1ccc(N2CCOCC2)cc1 do in these assays?
APP 5'UTR act: 63; STAT1 blocker: -14; NF-kB neuron act: 1.5; STAT3 act: 95; STAT3 inh: 9; STAT1 activator: 111

What do the screens show for `Cc1ccc2[nH]c3c(c2c1)CN(C(=O)CN1CCCc2ccccc21)CC3`?
APP 5'UTR act: -2; STAT1 blocker: -1; NF-kB neuron act: 0.83; STAT3 act: 133*; STAT3 inh: -35; STAT1 activator: 99

How did O=C(O)C(=O)/C(=C\c1ccccc1)c1ccc2ccccc2n1 do in these assays?
APP 5'UTR act: 129; STAT1 blocker: -48; NF-kB neuron act: 1.6; STAT3 act: 169*; STAT3 inh: -82; STAT1 activator: 144*

How did COc1ccc(S(=O)(=O)Nc2nc3c(s2)CCCC3)cc1 do in these assays?
APP 5'UTR act: 11; STAT1 blocker: -2; NF-kB neuron act: 1; STAT3 act: 95; STAT3 inh: 14; STAT1 activator: 102

What do the screens show for `O=C(O)c1cccc(NC(=S)N/N=C/c2ccccc2OCc2ccc(Br)cc2)c1`?
APP 5'UTR act: -6; STAT1 blocker: -11; NF-kB neuron act: 1.6; STAT3 act: 94; STAT3 inh: 9; STAT1 activator: 109

What do the screens show for `C#CCSc1nc(-c2cccs2)ccc1C#N`?
APP 5'UTR act: -9; STAT1 blocker: -2; NF-kB neuron act: 1; STAT3 act: 112; STAT3 inh: -12; STAT1 activator: 102

Results for O=C1C(Cl)=C(NC2CCCCC2)C(=O)N1c1ccc(Cl)cc1 ?
APP 5'UTR act: -14; STAT1 blocker: -45; NF-kB neuron act: 2.1; STAT3 act: 110; STAT3 inh: -8; STAT1 activator: 141*

Results for O=C(Nc1ccc(S(=O)(=O)N2CCCCCC2)cc1)c1ccco1 ?
APP 5'UTR act: 26; STAT1 blocker: -15; NF-kB neuron act: 3.8*; STAT3 act: 106; STAT3 inh: -3; STAT1 activator: 113

Results for CN(C)c1ccc(/C=C/C(=O)c2ccccc2O)cc1 ?
APP 5'UTR act: 137*; STAT1 blocker: -16; NF-kB neuron act: 3.5*; STAT3 act: 86; STAT3 inh: 21; STAT1 activator: 115

What do the screens show for `Brc1ccc(/C=C/C=N/Nc2nc3ccccc3s2)cc1`?
APP 5'UTR act: 8; STAT1 blocker: -23; NF-kB neuron act: 1.3; STAT3 act: 113; STAT3 inh: -7; STAT1 activator: 121

Results for NC1=NC(=O)/C(=C\C=C\c2ccccc2)S1 ?
APP 5'UTR act: 19; STAT1 blocker: -38; NF-kB neuron act: 1.5; STAT3 act: 102; STAT3 inh: 1; STAT1 activator: 134*

What do the screens show for `CC(=O)c1sc(-c2ccc(Cl)cc2)nc1C`?
APP 5'UTR act: 36; STAT1 blocker: -39; NF-kB neuron act: 1.4; STAT3 act: 92; STAT3 inh: 18; STAT1 activator: 133*

How did CCc1c(C)nc(SCC(=O)N2CCCCC2C)[nH]c1=O (stereo not given) do in these assays?
APP 5'UTR act: 10; STAT1 blocker: -11; STAT3 act: 85; STAT3 inh: 22; STAT1 activator: 108

Results for O=C(CCS(=O)(=O)c1ccccc1)Nc1ccc2c(c1)OCO2 ?
APP 5'UTR act: -2; STAT1 blocker: -37; NF-kB neuron act: 2.2; STAT3 act: 113; STAT3 inh: -15; STAT1 activator: 136*

How did [O-]/C(=C(\C(=S)Nc1cccc2ccccc12)[n+]1ccccc1)c1ccc(OC(F)F)cc1 do in these assays?
APP 5'UTR act: 9; STAT1 blocker: 4; NF-kB neuron act: 1.3; STAT3 act: 130; STAT3 inh: -33; STAT1 activator: 95

How did Nc1cccn2c(-c3ccc(Cl)cc3)cnc12 do in these assays?
APP 5'UTR act: 138*; STAT1 blocker: -29; NF-kB neuron act: 8.5*; STAT3 act: 114; STAT3 inh: -17; STAT1 activator: 128

What do the screens show for `Cc1cccc(C(=O)Oc2ccc(/C=N/O)cc2)c1`?
APP 5'UTR act: 149*; STAT1 blocker: -38; NF-kB neuron act: 3.1; STAT3 act: 105; STAT3 inh: -2; STAT1 activator: 135*
